ERAP1 HTS inh: human ERAP1 aminopeptidase inhibitors, primary screen, biochemical, single point, plate reader; AID 652197, 2013; 0.15% of 340,000 active; inhibition, % at 10.7 µM; recombinant ERAP1, Leu-AMC fluorescence, 60 min; Endoplasmic reticulum aminopeptidase 1 (Homo sapiens), Q9NZ08;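 active means mean replicate inhibition of at least 30%, or all replicates individually reaching that 30% level; inactive means mean below 30% and not every replicate reaching it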;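 further: 0% = neutral control wells and 100% = L-leucinethiol positive control wells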
Rtt109 HAT inh: inhibitors of C. albicans Rtt109/Vps75 HAT, primary screen, biochemical, ThioGlo CoA-SH fluorescence, plate reader | 0.16% of 330,000 active | purified Rtt109/Vps75, 4 h | AID 540336, 2011 | Histone acetyltransferase RTT109 (Candida albicans (strain SC5314 / ATCC MYA-2876)), … | inhibition, % at 34.9 µM;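 active means inhibition of at least 50% in every replicate; inconclusive means best replicate reaches 50% inhibition but some replicates fall short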
Target sequence (Q5AAJ8 whole entry, looked up): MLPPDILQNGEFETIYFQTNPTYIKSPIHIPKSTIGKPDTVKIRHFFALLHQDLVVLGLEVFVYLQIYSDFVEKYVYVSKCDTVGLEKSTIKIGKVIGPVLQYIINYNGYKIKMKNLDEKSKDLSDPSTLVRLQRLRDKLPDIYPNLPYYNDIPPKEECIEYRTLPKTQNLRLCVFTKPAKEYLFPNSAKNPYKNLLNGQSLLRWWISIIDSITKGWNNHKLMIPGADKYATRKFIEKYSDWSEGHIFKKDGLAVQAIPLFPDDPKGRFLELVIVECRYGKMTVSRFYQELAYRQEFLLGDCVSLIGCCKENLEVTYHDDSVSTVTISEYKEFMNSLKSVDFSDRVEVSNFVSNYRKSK
C2C12 statin: suppressors of statin myotoxicity in C2C12 myotubes, primary screen, cell-based, single point, plate reader | C2C12 myotubes + simvastatin, ATP luminescence, 48 h; scaled: DMSO 0, geranylgeraniol control 100 | rescue of ATP level, % at 7.49 µM | 0.78% of 330,000 active | AID 602340, 2012;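 active means mean ATP rescue above about 67%, or every replicate alone reaching that limit, limit read from the data, passing the limit was not always enough; inconclusive means no clear call, values can overlap the other calls; inactive means mean under the limit and some replicate under it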;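 further: myotubes were challenged with 10 µM simvastatin during compound exposure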
PGC1a acetyl inh: inhibitors of PGC1a acetylation signal, primary screen, cell-based, U2OS, AlphaScreen, inhibitor mode; AlphaScreen anti-acetyl-lysine; with virally co-expressed GCN5 acetyltransferase; inhibition, % at 15.6 µM; 0.17% of 350,000 active;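 active means every replicate shows inhibition of at least 40%; inconclusive means mean inhibition at least 40% but some replicate below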;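 further: 0% = neutral control wells and 100% = positive control wells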
S100A4 inh HTS: inhibitors of S100A4-myosin IIA peptide binding, primary screen, biochemical, fluorescence polarization, TAMRA-MyoIIA peptide; 0.14% of 360,000 active; inhibition, % at 10.7 µM;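 active means mean inhibition of at least 70% across replicates, with every replicate also reaching that level; inconclusive means mean inhibition reaches 70% but some replicates fall short; inactive means mean inhibition below 70%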
Target sequence (P26447 whole entry, looked up): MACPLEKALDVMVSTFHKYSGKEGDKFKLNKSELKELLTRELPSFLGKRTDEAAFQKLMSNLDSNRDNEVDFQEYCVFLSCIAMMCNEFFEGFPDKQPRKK
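Assay system: human S100A4 monomer with TAMRA-labelled myosin IIA peptide / Buffer or medium: Calcium-containing HEPES buffer, pH 7.2 / Reagent: TAMRA-labelled myosin IIA heavy-chain peptide probe, 5 nM / Compound: one dose per compound / Timing: polarization read 5 min after assay mix addition, stable 5–60 min / Benchmarks: neutral control DMSO, positive control TFP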
The depositor's hits bear a star; ? = inconclusive; / = no result shown. The list is not random: actives were taken first. Their share in the collection is about 0.98%.

SMILES	ERAP1 HTS inh	Rtt109 HAT inh	C2C12 statin	PGC1a acetyl inh	S100A4 inh HTS
NC(=O)c1ccc(NC(=O)CCC(=O)N2CCN(S(=O)(=O)c3ccc(Cl)cc3)CC2)cc1	-7	-3	/	1	-7
COc1cccc(C#Cc2ccc3c(c2)[C@H]2[C@H](CCN2C(=O)c2ccc4c(c2)OCO4)[C@H](CO)N3)c1	3	/	/	-21	-8
Cc1ccc(NC(=O)CN2c3cccc4cccc(c34)S2(=O)=O)cc1	-2	9	-4	/	9
Cc1noc(C)c1S(=O)(=O)Nc1ccc2c(c1)CC(=O)N([C@H](C)CO)C[C@@H](C)[C@H](CN(C)Cc1ccc(Cl)c(Cl)c1)O2	0	/	87*	-5	1
COc1ccc(OC)c(S(=O)(=O)Nc2ccccc2C)c1	-4	-9	100*	-19	-1
O=C(C[C@H]1CC[C@H]2NC[C@H](O)COC[C@@H]2O1)NCCN1CCCCC1	0	/	-14	11	115*
O=C(NCc1ccccc1)c1ccc(C2SCC(=O)N2Cc2ccccc2)cc1 (stereo not drawn)	/	-3	79*	-12	/
CC(C)(C)OC(=O)NCCCCCNC(=O)c1[nH]cnc1C(=O)N[C@@H](Cc1ccccc1)C(=O)OCc1ccccc1	-2	0	132*	-10	-1
N#Cc1ccccc1OCC(=O)OCC(=O)c1ccc2c(c1)NC(=O)CO2	36*	7	/	1	1
CCOC(=O)C1C(c2cccc(F)c2)NC(=S)NC1(O)C(F)(F)F (stereo not drawn)	/	-1	98*	-3	/
CCOC(=O)c1c(C)oc2c(CC(=O)c3ccccc3)c(Cl)c(O)c(O)c12	/	58*	/	-5	/
CN(C)c1ccnc2sc(C(=O)c3ccc(Br)cc3)c(N)c12	7	/	/	/	-2
Cc1ccccc1-c1nc(CN2CCC(C(=O)NCc3cccnc3)CC2)c(C)o1	/	5	99*	-12	/
Cc1noc(C)c1NC(=O)N(C)C[C@@H]1Oc2ccc(NC(=O)Nc3ccccc3)cc2CC(=O)N([C@@H](C)CO)C[C@H]1C	-1	/	-12	-3	5
C[C@H](CO)N1C[C@H](C)[C@@H](CN(C)C(=O)Nc2ccccc2)Oc2ncc(-c3ccccc3)cc2C1=O	/	/	4	-3	/
C[C@@H]1CCCCO[C@@H](CN(C)C(=O)C2CCCCC2)[C@@H](C)CN([C@H](C)CO)C(=O)c2cc(NC(=O)Nc3cccc4ccccc34)ccc2O1	1	/	/	14	108*
Cc1ccccc1C(=O)N1CCN(c2ccc(NC(=O)c3ccc([N+](=O)[O-])o3)cc2)CC1	-1	8	167*	/	2
COC(=O)C1=C(C)NC(C)=C(C(=O)OC)C1C1CC=CCC1 (stereo not drawn)	/	4	123*	3	/
O=C(c1cnn2c(C(F)F)cc(-c3ccccc3)nc12)N1CCc2ccccc21	-1	/	118*	-6	3
C[C@H]1CN([C@@H](C)CO)C(=O)Cc2cc(NC(=O)Nc3ccccc3)ccc2O[C@H]1CN(C)S(=O)(=O)c1ccc(F)cc1	-1	/	-66	-4	7
C[C@H](CO)N1C[C@H](C)[C@H](CN(C)Cc2ccccc2)Oc2ccc(NS(=O)(=O)c3ccccc3)cc2CC1=O	0	/	18	6	87*
FC(F)(F)c1nnc(-c2ccccc2)nc1N1CCOCC1	/	14	7	-20	/
Cc1cc(C)n(C(=O)c2ccc(C)c(S(=O)(=O)N3CCCC3)c2)n1	/	0	95*	-1	/
Cc1noc(C)c1NC(=O)Nc1ccc2c(c1)C(=O)N([C@H](C)CO)C[C@H](C)[C@H](CN(C)CC1CC1)OCCCC[C@H](C)O2	-1	/	/	1	4
Cc1ccc(S(=O)(=O)Nc2ccc3c(c2)CC(=O)N([C@@H](C)CO)C[C@@H](C)[C@H](CN(C)Cc2ccc(C(F)(F)F)cc2)O3)cc1	/	/	69*	-2	/
SMILES	ERAP1 HTS inh	Rtt109 HAT inh	C2C12 statin	PGC1a acetyl inh	S100A4 inh HTS
C[C@@H]1CN([C@@H](C)CO)S(=O)(=O)c2ccc(C#CCN(C)C)cc2O[C@H]1CN(C)Cc1ccccc1	-2	/	-112	-13	7
C[C@H](CO)N1C[C@H](C)[C@H](CN(C)C)Oc2ccc(NS(=O)(=O)c3ccc(F)cc3)cc2C1=O	-4	/	-19	-1	-5
COc1ccc(NC(=O)Nc2ccc3c(c2)CC(=O)N([C@@H](C)CO)C[C@@H](C)[C@H](CN(C)C(=O)Nc2cccc4ccccc24)O3)cc1	/	/	78*	-8	/
C[C@@H]1CN([C@@H](C)CO)C(=O)c2cccc(NC(=O)c3nc4ccccc4s3)c2O[C@H]1CN(C)Cc1ccc(C(=O)Nc2ccccc2N)cc1	-2	/	101*	-6	-29
CN1CCN(CCN2CCn3c2nc2ccccc23)CC1	/	1	81*	-6	/
CCOC(=O)c1c(CNCCN(CC)CC)n(C)c2cc(Br)c(OC)cc12	/	65*	/	-22	/
O=C(Nc1ccc(F)cc1F)NC1CC(=O)N(Cc2ccccc2)C1 (stereo not drawn)	/	20	86*	12	/
C[C@@H]1CN([C@@H](C)CO)C(=O)Cc2cc(NS(=O)(=O)c3ccc(F)cc3)ccc2O[C@H]1CN(C)Cc1ccc(Oc2ccccc2)cc1	-1	/	99*	-10	8
COc1cc(-c2ccccc2)nc2ccccc12	/	-3	95*	-21	/
COCCNS(=O)(=O)c1ccc2c(c1)Cc1cc(S(=O)(=O)NCCOC)ccc1-2	-2	-4	-7	8	3
CCCNC(=O)[C@@H]1[C@@H](CO)[C@@H]2Cn3c(ccc(/C=C/c4ccccc4)c3=O)[C@H]1N2C(=O)c1cccnc1	-2	/	1	/	-4
O=C(Nc1ccc(S(=O)(=O)NC2=NCCCCC2)cc1)c1ccc([N+](=O)[O-])s1	5	3	86*	-43	-3
CCC(=O)N1CC2(CCN(Cc3ccc(Cl)cc3)CC2)c2c(n(C)c3cc(OC)ccc23)[C@H]1CO	-1	/	/	6	-4
COc1ccc(S(=O)(=O)N(C)C[C@H]2Oc3ccc(NS(=O)(=O)c4cn(C)cn4)cc3CC(=O)N([C@@H](C)CO)C[C@@H]2C)cc1	-1	/	0	3	-14
CNC[C@@H]1OCCCC[C@H](C)Oc2ccc(NS(C)(=O)=O)cc2C(=O)N([C@@H](C)CO)C[C@@H]1C	4	/	-21	-20	89*
CC(=O)N1C[C@H]2CON(C)[C@H]2C[C@H]1c1cccc(N2CCOCC2)c1	108*	/	-4	-2	0
NC(=O)NC(=O)CSc1nc(-c2ccccc2)c(-c2ccccc2)n1CC1CCCO1 (stereo not drawn)	/	9	139*	1	/
Cc1noc(C)c1S(=O)(=O)Nc1ccc2c(c1)C(=O)N([C@@H](C)CO)C[C@@H](C)[C@H](CN(C)C(=O)Cc1ccccc1)OCCCC[C@@H](C)O2	0	/	49	-12	14
CCSCCOC(=O)C1=C(C)NC(=O)NC1c1cc(OC)ccc1OC (stereo not drawn)	/	-17	99*	13	/
C[C@@H]1CN([C@@H](C)CO)C(=O)Cc2cc(NC(=O)Nc3ccc(C(F)(F)F)cc3)ccc2O[C@H]1CN(C)S(=O)(=O)c1ccccc1	0	/	/	9	-2
CN(C)S(=O)(=O)N1CCN(C(=O)N2CCCCC2)CC1	/	2	-7	1	/
Cc1ccc(CCC(=O)Nc2ccc(Cl)cc2)o1	-3	8	-11	72*	0
COc1cccc(S(=O)(=O)N(C)C[C@@H]2Oc3ncc(-c4cccc(C(=O)N(C)C)c4)cc3C(=O)N([C@@H](C)CO)C[C@@H]2C)c1	2	/	-9	1	8
Cn1c(-c2ccc(F)cc2)cnc1NCc1ccc(F)cc1	/	5	122*	10	/
O=C1CN(C(=O)/C=C/c2ccc(Cl)cc2)c2ccccc2N1	1	56*	/	5	-11
O=C(Nc1ccc(F)cc1)c1sc2cc(C(F)(F)F)cnc2c1-c1cccs1	/	3	/	114*	/
C[C@@H]1CN([C@H](C)CO)C(=O)c2cc(-c3ccc(C#N)cc3)cnc2O[C@H]1CN(C)Cc1ccccn1	0	/	-14	2	-9
C[C@@H]1CN([C@@H](C)CO)S(=O)(=O)c2ccc(C3=CCCCC3)cc2O[C@@H]1CN(C)C(=O)C1CCOCC1	-1	/	-2	-6	-2

Screens deposited in PubChem by Broad Institute.
